In ChEMBL document CHEMBL1126768, “A mechanism-based inactivation study of neutral endopeptidase 24.11” (J Med Chem, 1993) one finds Ki data, which are given here for two compounds.

In assay [1] the target is T1, Neprilysin (Homo sapiens, UniProt P08473). The assay can be described thus: Inhibition constant determined for neutral endopeptidase (NEP). An outline of the steps:
(§1)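 Reversible inhibition of recombinant human NEP (0.5 μM final), tested with inactivator at 1–50 μM in 50 mM HEPES pH 7.4 plus 5% p-dioxane. DAGNPG substrate was used at 100 and 500 μM. NEP was added last and activity was read immediately by continuous fluorescence (ex 342, em 562 nm).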

The target in assay [2] is T2, Angiotensin-converting enzyme (Rattus norvegicus, UniProt P47820).
T2 sequence (P47820 whole entry): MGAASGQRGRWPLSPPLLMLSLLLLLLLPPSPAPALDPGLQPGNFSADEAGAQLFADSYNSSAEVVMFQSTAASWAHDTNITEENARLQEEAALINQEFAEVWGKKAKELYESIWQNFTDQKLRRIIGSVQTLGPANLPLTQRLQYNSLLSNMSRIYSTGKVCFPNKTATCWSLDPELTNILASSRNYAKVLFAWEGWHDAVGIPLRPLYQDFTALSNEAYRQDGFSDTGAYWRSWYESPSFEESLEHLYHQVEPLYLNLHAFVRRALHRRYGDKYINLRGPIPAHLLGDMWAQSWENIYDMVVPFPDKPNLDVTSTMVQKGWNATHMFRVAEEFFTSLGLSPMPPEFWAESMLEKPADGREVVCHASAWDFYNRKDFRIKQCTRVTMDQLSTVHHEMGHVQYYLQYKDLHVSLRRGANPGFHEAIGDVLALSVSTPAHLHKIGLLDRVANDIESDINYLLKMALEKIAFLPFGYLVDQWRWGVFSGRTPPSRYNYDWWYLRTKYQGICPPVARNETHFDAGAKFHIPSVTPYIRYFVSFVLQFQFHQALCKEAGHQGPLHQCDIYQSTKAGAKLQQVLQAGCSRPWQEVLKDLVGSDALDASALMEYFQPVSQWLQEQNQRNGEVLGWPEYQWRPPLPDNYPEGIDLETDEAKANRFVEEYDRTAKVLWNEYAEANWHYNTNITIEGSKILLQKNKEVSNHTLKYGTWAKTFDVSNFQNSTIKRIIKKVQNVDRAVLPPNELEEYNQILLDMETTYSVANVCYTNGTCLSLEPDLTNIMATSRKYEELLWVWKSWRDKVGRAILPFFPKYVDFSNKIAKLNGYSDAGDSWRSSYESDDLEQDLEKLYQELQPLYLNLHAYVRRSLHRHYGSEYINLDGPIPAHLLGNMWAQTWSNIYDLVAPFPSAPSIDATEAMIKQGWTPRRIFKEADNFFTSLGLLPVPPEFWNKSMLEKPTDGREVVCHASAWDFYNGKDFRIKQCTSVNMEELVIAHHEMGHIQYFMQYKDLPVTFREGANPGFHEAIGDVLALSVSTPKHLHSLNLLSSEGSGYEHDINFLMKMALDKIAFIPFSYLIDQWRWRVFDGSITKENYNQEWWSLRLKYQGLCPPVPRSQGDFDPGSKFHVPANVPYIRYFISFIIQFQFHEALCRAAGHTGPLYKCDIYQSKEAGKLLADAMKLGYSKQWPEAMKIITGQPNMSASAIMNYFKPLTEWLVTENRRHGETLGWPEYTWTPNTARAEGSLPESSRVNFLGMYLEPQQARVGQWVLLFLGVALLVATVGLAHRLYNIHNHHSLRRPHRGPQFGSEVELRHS
Put plainly: Inhibition constant determined for angiotensin converting enzyme (ACE).

The target in assay [3] is T1, Neprilysin. The assay can be described thus: Inhibition constant determined for Neutral endopeptidase (NEP). An outline of the steps:
as §1

Assay [4] deals with T2, Angiotensin-converting enzyme. Put plainly: Inhibition constant determined for Angiotensin I converting enzyme.

T1 sequence (P08473 whole entry): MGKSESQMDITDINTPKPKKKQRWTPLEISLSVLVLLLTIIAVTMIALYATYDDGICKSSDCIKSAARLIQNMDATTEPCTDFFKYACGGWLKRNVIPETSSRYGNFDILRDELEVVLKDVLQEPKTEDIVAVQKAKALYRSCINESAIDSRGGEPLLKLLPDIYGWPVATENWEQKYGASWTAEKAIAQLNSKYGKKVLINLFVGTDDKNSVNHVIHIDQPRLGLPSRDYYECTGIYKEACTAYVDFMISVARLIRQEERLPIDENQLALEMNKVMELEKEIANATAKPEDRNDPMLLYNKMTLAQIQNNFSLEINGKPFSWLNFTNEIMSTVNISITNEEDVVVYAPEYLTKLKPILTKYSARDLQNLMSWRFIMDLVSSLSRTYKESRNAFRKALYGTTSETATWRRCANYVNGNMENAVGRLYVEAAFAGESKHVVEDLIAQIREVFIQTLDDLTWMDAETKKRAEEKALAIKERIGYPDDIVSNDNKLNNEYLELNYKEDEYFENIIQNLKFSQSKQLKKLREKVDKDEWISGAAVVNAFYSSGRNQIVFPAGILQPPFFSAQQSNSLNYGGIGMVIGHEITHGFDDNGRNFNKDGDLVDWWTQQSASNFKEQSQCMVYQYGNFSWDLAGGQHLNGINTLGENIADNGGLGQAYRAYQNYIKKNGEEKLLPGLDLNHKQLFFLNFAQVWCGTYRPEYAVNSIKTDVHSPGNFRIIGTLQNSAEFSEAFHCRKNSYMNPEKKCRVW

As to `N#CCC(=O)CC(Cc1ccccc1)C(=O)NC(Cc1ccccc1)C(=O)O` (centres undefined), the results for the Ki (on Neprilysin [1]; in assay [2]) were 14 µM and above 10 mM, respectively.

For the compound `N#CCC(=O)NC(Cc1ccccc1)C(=O)NC(Cc1ccccc1)C(=O)O` (centres undefined), the Ki (in general, the dissociation constant of the complex between target and ligand, obtained from inhibition or displacement) came out at 17 µM on Neprilysin [3] and 65 µM in assay [4].
